Experimental data: ChEMBL document CHEMBL1932938, “From COX-2 inhibitor nimesulide to potent anti-cancer agent: synthesis, in vitro, in vivo and pharmacokinetic evaluation” (Eur J Med Chem, 2012)

Experiments:
SK-BR-3 [1] = test: Cell cycle arrest in human SK-BR-3 cells assessed as accumulation at S phase at 0.25 uM after 3 hrs using propidium iodide staining by FACS analysis; format: functional
SK-BR-3 [2] = test: Cell cycle arrest in human SK-BR-3 cells assessed as accumulation at Sub-G1 phase at 5 uM after 6 hrs using propidium iodide staining by FACS analysis; format: functional
KM12 = test: Growth inhibition of human KM12 cells after 48 hrs by SRB assay; format: functional
SK-BR-3 [3] = test: Cell cycle arrest in human SK-BR-3 cells assessed as accumulation at Sub-G1 phase at 0.25 uM after 24 hrs using propidium iodide staining by FACS analysis; format: functional
[4] = Cmax in Sprague-Dawley rat plasma at 20 mg/kg, ip; format: ADME, organism-based; design: dose 20 mg/kg, route intraperitoneal
Method in brief: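 Male Sprague–Dawley rats (300–350 g, n=3), fasted overnight, received one i.p. dose in PBS with 0.1% Tween80 and 20% DMSO. Blood (150 µL) was drawn from saphenous and femoral veins into heparinized tubes at 0–24 h, and plasma was stored at –20 °C. Samples underwent tert-butyl methyl ether/n-hexane extraction, then C18 isocratic LC-MS/MS in MRM mode with an internal standard; the method was validated over 0.1–100 ng/mL.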

NCI-H23 = test: Growth inhibition of human NCI-H23 cells after 48 hrs by SRB assay; format: functional
SK-BR-3 [5] = test: Cell cycle arrest in human SK-BR-3 cells assessed as accumulation at G2/M phase at 0.10 uM after 3 hrs using propidium iodide staining by FACS analysis; format: functional
Method in brief: (§1)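 SKBR-3 cells in RPMI1640 with 10% heat-inactivated FBS at 37 °C and 5% CO₂ were treated for the stated times. Cells were fixed overnight in 70% EtOH at −20 °C, then stained with propidium iodide buffer (38 mM sodium citrate pH 7.5, 69 µM PI, 120 µg/mL RNase A) for 15 min at room temperature in the dark. Up to 1×10⁴ gated cells were analyzed by flow cytometry, giving percent distribution per phase.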

U-251 = test: Growth inhibition of human U251 cells after 48 hrs by SRB assay; format: functional
[6] = Terminal half life in Sprague-Dawley rat at 20 mg/kg, ip; format: ADME, organism-based; design: dose 20 mg/kg, route intraperitoneal; conditions: in vivo, read-out: beta t1/2 (converted)
Method in brief: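 Male Sprague–Dawley rats (300–350 g, n=3), fasted overnight with water allowed. Single 20 mg/kg i.p. dose in PBS with 0.1% Tween80 and 20% DMSO. Blood taken from saphenous and femoral veins into heparinized tubes at 0, 0.25, 0.5, 1, 2, 4, 8 and 24 h. Plasma quantified by LC-MS/MS (MRM, 483.3→404.3) after tert-butyl methyl ether/hexane extraction. Parameters derived non-compartmentally.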

HOP-92 = test: Growth inhibition of human HOP92 cells after 48 hrs by SRB assay; format: functional
SK-BR-3 [7] = test: Cell cycle arrest in human SK-BR-3 cells assessed as accumulation at S phase at 0.10 uM after 18 hrs using propidium iodide staining by FACS analysis; format: functional; method in brief: as §1
UO-31 = test: Growth inhibition of human UO31 cells after 48 hrs by SRB assay; format: functional
SK-BR-3 [8] = test: Cell cycle arrest in human SK-BR-3 cells assessed as accumulation at G1 phase at 0.10 uM after 24 hrs using propidium iodide staining by FACS analysis; format: functional; method in brief: as §1
SK-BR-3 [9] = test: Cell cycle arrest in human SK-BR-3 cells assessed as accumulation at S phase at 0.50 uM after 24 hrs using propidium iodide staining by FACS analysis; format: functional
SN12C = test: Growth inhibition of human SN12C cells after 48 hrs by SRB assay; format: functional
HCC 2998 = test: Growth inhibition of human HCC2998 cells after 48 hrs by SRB assay; format: functional
SK-BR-3 [10] = test: Cell cycle arrest in human SK-BR-3 cells assessed as accumulation at G1 phase at 0.10 uM after 18 hrs using propidium iodide staining by FACS analysis; format: functional; method in brief: as §1
SK-BR-3 [11] = test: Cell cycle arrest in human SK-BR-3 cells assessed as accumulation at S phase at 0.50 uM after 3 hrs using propidium iodide staining by FACS analysis; format: functional
SK-BR-3 [12] = test: Cell cycle arrest in human SK-BR-3 cells assessed as accumulation at Sub-G1 phase at 0.25 uM after 18 hrs using propidium iodide staining by FACS analysis; format: functional
786-0 = test: Growth inhibition of human 786-0 cells after 48 hrs by SRB assay; format: functional
TK-10 = test: Growth inhibition of human TK10 cells after 48 hrs by SRB assay; format: functional
COLO 205 = test: Growth inhibition of human COLO205 cells after 48 hrs by SRB assay; format: functional
SK-BR-3 [13] = test: Cell cycle arrest in human SK-BR-3 cells assessed as accumulation at G2/M phase at 0.25 uM after 18 hrs using propidium iodide staining by FACS analysis; format: functional; method in brief: as §1
SK-OV-3 = test: Growth inhibition of human SKOV3 cells after 48 hrs by SRB assay; format: functional
SK-BR-3 [14] = test: Cell cycle arrest in human SK-BR-3 cells assessed as accumulation at S phase at 0.10 uM after 24 hrs using propidium iodide staining by FACS analysis; format: functional; method in brief: as §1
SK-BR-3 [15] = test: Cell cycle arrest in human SK-BR-3 cells assessed as accumulation at G1 phase at 5 uM after 18 hrs using propidium iodide staining by FACS analysis; format: functional; method in brief: as §1
HOP-62 = test: Growth inhibition of human HOP62 cells after 48 hrs by SRB assay; format: functional
Malme-3M = test: Growth inhibition of human MALME-3M cells after 48 hrs by SRB assay; format: functional
SK-BR-3 [16] = test: Cell cycle arrest in human SK-BR-3 cells assessed as accumulation at G1 phase at 0.25 uM after 12 hrs using propidium iodide staining by FACS analysis; format: functional; method in brief: as §1
A498 = test: Growth inhibition of human A498 cells after 48 hrs by SRB assay; format: functional
[17] = read-out: LC50 (the source's name)

For `Cc1ccc(C)c(COc2cc(NC(=O)c3ccc4c(c3)OCO4)ccc2N(C)S(C)(=O)=O)c1`, the Activity (SK-BR-3 [1]) was 16.34%, the Activity (SK-BR-3 [2]) was 3.42% and the “growth inhibition (GI)” value (KM12) was “Dose-dependent effect”. The GI50 (KM12; KM12, 48 h) was 0.0855 µM, the TGI (KM12; KM12, 48 h) was 1.13 µM and the CC50 (KM12; KM12, 48 h, read-out: LC50 (the source's name)) was > 100 µM. The Activity (SK-BR-3 [3]) was 24.95%, the Cmax [4] was 1500 ng/mL and the “growth inhibition (GI)” value (NCI-H23) was “Dose-dependent effect”. For the same molecule, the GI50 (NCI-H23; NCI-H23, 48 h) was 0.162 µM, the TGI (NCI-H23; NCI-H23, 48 h) was > 100 µM and the CC50 (NCI-H23; NCI-H23, 48 h, read-out: LC50 (the source's name)) was > 100 µM. For the same molecule, the Activity (SK-BR-3 [5]) was 8.83%, the “growth inhibition (GI)” value (U-251) was “Dose-dependent effect” and the GI50 (U-251; U-251, 48 h) was 0.266 µM. For the same molecule, the TGI (U-251; U-251, 48 h) was 21.9 µM, the CC50 (U-251; U-251, 48 h, read-out: LC50 (the source's name)) was > 100 µM and the half-life [6] was 3.12 h. The “growth inhibition (GI)” value (HOP-92) was “Dose-dependent effect”, the GI50 (HOP-92; HOP-92, 48 h) was 3.22 µM and the TGI (HOP-92; HOP-92, 48 h) was > 100 µM. For the same molecule, the CC50 (HOP-92; HOP-92, 48 h, read-out: LC50 (the source's name)) was > 100 µM, the Activity (SK-BR-3 [7]) was 8.71% and the “growth inhibition (GI)” value (UO-31) was “Dose-dependent effect”. For the same molecule, the GI50 (UO-31; UO-31, 48 h) was 0.395 µM, the TGI (UO-31; UO-31, 48 h) was > 100 µM and the Activity (SK-BR-3 [8]) was 67.9%. The Activity (SK-BR-3 [9]) was 11.21%, the GI50 (SN12C) was 0.472 µM and the TGI (SN12C) was > 100 µM. The “growth inhibition (GI)” value (SN12C) was “Dose-dependent effect”, the CC50 (SN12C; [17]) was > 100 µM and the “growth inhibition (GI)” value (HCC 2998) was “Dose-dependent effect”. The TGI (HCC 2998; HCC 2998, 48 h) was 0.392 µM, the CC50 (HCC 2998; HCC 2998, 48 h, read-out: LC50 (the source's name)) was 2.97 µM and the Activity (SK-BR-3 [10]) was 75.43%. The Activity (SK-BR-3 [11]) was 17.76%, the Activity (SK-BR-3 [12]) was 8.89% and the “growth inhibition (GI)” value (786-0) was “Dose-dependent effect”. The GI50 (786-0; 786-0, 48 h) was 0.191 µM, the TGI (786-0; 786-0, 48 h) was 1.11 µM and the CC50 (786-0; 786-0, 48 h, read-out: LC50 (the source's name)) was > 100 µM. The “growth inhibition (GI)” value (TK-10) was “Dose-dependent effect”, the GI50 (TK-10; TK-10, 48 h) was 0.354 µM and the TGI (TK-10; TK-10, 48 h) was > 100 µM. The CC50 (TK-10; TK-10, 48 h, read-out: LC50 (the source's name)) was > 100 µM, the “growth inhibition (GI)” value (COLO 205) was “Dose-dependent effect” and the GI50 (COLO 205; COLO 205, 48 h) was 0.318 µM. The TGI (COLO 205; COLO 205, 48 h) was 1.07 µM, the CC50 (COLO 205; COLO 205, 48 h, read-out: LC50 (the source's name)) was > 100 µM and the Activity (SK-BR-3 [13]) was 10.57%. The “growth inhibition (GI)” value (SK-OV-3) was “Dose-dependent effect”, the GI50 (SK-OV-3; SK-OV-3, 48 h) was 0.285 µM and the TGI (SK-OV-3; SK-OV-3, 48 h) was > 100 µM. The CC50 (SK-OV-3; SK-OV-3, 48 h, read-out: LC50 (the source's name)) was > 100 µM, the Activity (SK-BR-3 [14]) was 8.91% and the Activity (SK-BR-3 [15]) was 63.55%. The “growth inhibition (GI)” value (HOP-62) was “Dose-dependent effect”, the GI50 (HOP-62; HOP-62, 48 h) was 0.329 µM and the TGI (HOP-62; HOP-62, 48 h) was > 100 µM. For the same molecule, the CC50 (HOP-62; HOP-62, 48 h, read-out: LC50 (the source's name)) was > 100 µM, the GI50 (Malme-3M) was 0.229 µM and the TGI (Malme-3M) was > 100 µM. The “growth inhibition (GI)” value (Malme-3M) was “Dose-dependent effect”, the CC50 (Malme-3M; [17]) was > 100 µM and the Activity (SK-BR-3 [16]) was 73.62%. For the same molecule, the “growth inhibition (GI)” value (A498) was “Dose-dependent effect”, the TGI (A498; A498, 48 h) was 0.853 µM and the CC50 (A498; A498, 48 h, read-out: LC50 (the source's name)) was > 100 µM.
